# Data published in ChEMBL document CHEMBL2034933, “New quinazolinone-pyrimidine hybrids: synthesis, anti-inflammatory, and ulcerogenicity studies” (Eur J Med Chem, 2012).
# What was measured:
# Rattus norvegicus [1] = test: Antiinflammatory activity in albino rat assessed as inhibition of carrageenan-induced paw edema at 100 mg/kg, po administered 1 hr prior to carrageenan-challenge measured after 2 hrs; assay type: functional
# Outline: (§1)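 Adult albino rats of both sexes (120–150 g), pre-hydrated with 3 ml water by gavage, five per group. Test agents suspended in distilled water with a few drops of Tween 80, given orally 1 h before sub-plantar injection of 50 µl 1% carrageenan into the right hind paw. Dial-gauge paw thickness taken at 0.5, 1, 2 and 3 h, with the left paw as reference. % inhibition = (Wc−Wt)/Wc × 100 against saline/Tween 80 controls.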
# Rattus norvegicus [2] = test: Antiinflammatory activity in albino rat assessed as inhibition of carrageenan-induced paw edema at 100 mg/kg, po administered 1 hr prior to carrageenan-challenge measured after 3 hrs; assay type: functional; outline: as §1
# Rattus norvegicus [3] = test: Antiinflammatory activity in albino rat assessed as inhibition of carrageenan-induced paw edema at 100 mg/kg, po administered 1 hr prior to carrageenan-challenge measured after 0.5 hrs; assay type: functional; outline: as §1
# Rattus norvegicus [4] = test: Antiinflammatory activity in albino rat assessed as inhibition of carrageenan-induced paw edema at 100 mg/kg, po administered 1 hr prior to carrageenan-challenge measured after 1 hr; assay type: functional; outline: as §1
# Rattus norvegicus [5] = test: Ulcerogenic activity in fasted albino rat assessed as ulcer index at 100 mg/kg po administered qd for 3 days measured on day 4; assay type: toxicity, organism-based; design: dose 100 mg/kg, route oral; conditions: in vivo, 72 h
# Outline: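 Albino rats of both sexes (120–150 g), five per group, fasted 20 h, then dosed orally in 1% Tween (test agents 100 mg/kg, celecoxib and diclofenac sodium 50 mg/kg). Feeding cycle: 2 h fast, 2 h feed, 20 h fast, repeated with doses on days 2 and 3. Ulcers scored 0–4. Ulcer index = %incidence/10 + mean ulcer number + mean severity.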
# Rattus norvegicus [6] = test: Antiinflammatory activity in po dosed albino rat assessed as inhibition of carrageenan-induced paw edema administered 1 hr prior to carrageenan-challenge relative to diclophenac; assay type: functional
# Ovis aries = organism: Ovis aries; test: Selectivity ratio of IC50 for ovine COX2 to ovine COX1
# Outline: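 Ovine COX-1 and COX-2 inhibition measured with a commercial COX inhibitor screening kit following the Gierse et al. method. Selectivity expressed as the ratio IC50(COX-2)/IC50(COX-1).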
# Rattus norvegicus [7] = test: Antiinflammatory activity in albino rat assessed as inhibition of carrageenan-induced paw edema at 200 mg/kg, po administered 1 hr prior to carrageenan-challenge measured after 3 hrs; assay type: functional
# Outline: (§2)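 Carrageenan rat paw oedema (albino rats of both sexes, 120–150 g), oral dosing in Tween 80 suspension 1 h before 50 µl 1% carrageenan sub-plantar injection. Inhibition read at 3 h over a three-dose series (50, 100, 200 mg/kg for test agents; 20, 50, 100 mg/kg for diclofenac sodium). IC50 given in mg/kg and µmol/kg.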
# Rattus norvegicus [8] = test: Antiinflammatory activity in po dosed albino rat assessed as inhibition of carrageenan-induced paw edema administered 1 hr prior to carrageenan-challenge measured after 3 hrs; assay type: functional, organism-based; outline: as §2
# Rattus norvegicus [9] = test: Antiinflammatory activity in albino rat assessed as inhibition of carrageenan-induced paw edema at 50 mg/kg, po administered 1 hr prior to carrageenan-challenge measured after 3 hrs; assay type: functional; outline: as §1
SMILES,inhibition in vivo at 100 mg/kg (Rattus norvegicus [1]),inhibition in vivo at 100 mg/kg (Rattus norvegicus [2]),inhibition in vivo at 100 mg/kg (Rattus norvegicus [3]),inhibition in vivo at 100 mg/kg (Rattus norvegicus [4]),UI (Rattus norvegicus [5]),inhibition (INH) (Rattus norvegicus [6]),Ratio IC50 (Ovis aries),inhibition in vivo at 200 mg/kg (Rattus norvegicus [7]),IC50 (Rattus norvegicus [8]),inhibition in vivo at 50 mg/kg (Rattus norvegicus [9])
Cn1c(SCC(=O)Nn2c(COc3ccc(Cl)cc3Cl)nc3ccccc3c2=O)nc(-c2ccccc2)c(C#N)c1=O,59.6%,59.6%,51.9%,54.5%,–,–,–,–,–,–
N#Cc1c(Nc2ccc(Cl)cc2)nc(SCC(=O)Nn2c(COc3ccc(Cl)cc3Cl)nc3ccccc3c2=O)nc1-c1ccc(O)cc1,77.2%,79%,65.4%,72.7%,12.08,–,–,–,–,–
Cn1c(SCC(=O)Nn2c(COc3ccc(Cl)cc3Cl)nc3ccccc3c2=O)nc(-c2ccc(Cl)cc2)c(C#N)c1=O,73.7%,73.7%,80.8%,76.4%,–,–,–,–,–,–
N#Cc1c(Nc2ccc(O)cc2)nc(SCC(=O)Nn2c(COc3ccc(Cl)cc3Cl)nc3ccccc3c2=O)nc1-c1ccc(O)cc1,86.8%,86.8%,80.8%,86.4%,14.22,>90%,7.3,91.2%,88.27 mg/kg,56.1%
N#Cc1c(-c2ccc(O)cc2)nc(SCC(=O)Nn2c(COc3ccc(Cl)cc3Cl)nc3ccccc3c2=O)n(Cc2ccccc2)c1=O,56.1%,61.4%,51.9%,54.5%,–,–,–,–,–,–
N#Cc1c(-c2ccc(Cl)cc2)nc(SCC(=O)Nn2c(COc3ccc(Cl)cc3Cl)nc3ccccc3c2=O)n(Cc2ccccc2)c1=O,77.2%,77.2%,61.5%,72.7%,11.3,–,–,–,–,–
N#Cc1c(-c2ccccc2)nc(SCC(=O)Nn2c(COc3ccc(Cl)cc3Cl)nc3ccccc3c2=O)n(Cc2ccccc2)c1=O,79%,79%,76%,77.3%,10.9,–,–,–,–,–
N#Cc1c(Nc2ccc(O)cc2)nc(SCC(=O)Nn2c(COc3ccc(Cl)cc3Cl)nc3ccccc3c2=O)nc1-c1ccc(Cl)cc1,91.2%,91.2%,71.2%,90.9%,14.43,>90%,0.4,96.5%,83.36 mg/kg,61.4%
N#Cc1c(Nc2ccc(Cl)cc2)nc(SCC(=O)Nn2c(COc3ccc(Cl)cc3Cl)nc3ccccc3c2=O)nc1-c1ccccc1,57.9%,59.6%,51.9%,54.5%,–,–,–,–,–,–
N#Cc1c(-c2ccc(O)cc2)nc(SCC(=O)Nn2c(COc3ccc(Cl)cc3Cl)nc3ccccc3c2=O)[nH]c1=O,68.4%,68.4%,61.5%,63.6%,–,–,–,–,–,–
N#Cc1c(Nc2ccc(O)cc2)nc(SCC(=O)Nn2c(COc3ccc(Cl)cc3Cl)nc3ccccc3c2=O)nc1-c1ccccc1,59.6%,59.6%,61.5%,72.7%,–,–,–,–,–,–
O=C(CSc1nc(-c2ccccc2)c(C(=O)O)c(=O)[nH]1)Nn1c(COc2ccc(Cl)cc2Cl)nc2ccccc2c1=O,68.4%,64.9%,61.5%,69.1%,–,–,–,–,–,–
N#Cc1c(Nc2ccccc2)nc(SCC(=O)Nn2c(COc3ccc(Cl)cc3Cl)nc3ccccc3c2=O)nc1-c1ccccc1,78.1%,78.1%,71.2%,77.3%,13.26,–,–,–,–,–
